≈ marks a conversion by molar mass, not a printed value. Calls of active or inactive are those of the source. The calls are words filed in the database; no cut-off is given here. Numbered stars: 1 amine (or outer) side, 2 acyl side, 3 side chain; on linkers, the order of the positions; unused ones are H or OH. Square brackets hold non-standard residues; d marks the D form. Peptide text beside a SMILES is read from it. * marks the point of attachment. X1 = CC(C)[C@H](N[*:1])C1=N[C@H](C(=O)[*:2])CS1; Allyl(1,1-Me2) = C=CC(C)(C)*
Key:
[1] = tested on: Cryptococcus neoformans; experiment: Antimicrobial activity against Cryptococcus neoformans; type: functional, organism-based
[2] = tested on: Staphylococcus aureus; experiment: Antimicrobial activity against methicillin-resistant Staphylococcus aureus; type: functional, organism-based
[3] = tested on: Nakaseomyces glabratus; experiment: Antimicrobial activity against Candida glabrata; type: functional, organism-based
[4] = tested on: Microglia; experiment: Antiinflammatory activity against rat neonatal microglia; type: functional
[5] = tested on: Pichia kudriavzevii; experiment: Antimicrobial activity against Candida krusei; type: functional, organism-based
[6] = tested on: Mycobacterium intracellulare; experiment: Antimicrobial activity against Mycobacterium intracellular; type: functional, organism-based
[7] = tested on: Plasmodium falciparum; experiment: Antimalarial activity against Plasmodium falciparum D6; type: functional, organism-based
[8] = tested on: Candida albicans; experiment: Antimicrobial activity against Candida albicans; type: functional, organism-based
[9] = tested on: Plasmodium falciparum; experiment: Antimalarial activity against Plasmodium falciparum W2; type: functional, organism-based
[10] = tested on: Leishmania donovani; experiment: Antileishmanial activity against Leishmania donovani; type: functional, organism-based
[11] = biological target: T1, Prostaglandin G/H synthase 2 (Homo sapiens) (UniProt P35354); experiment: Inhibition of COX2 in cell based assay
T1 sequence (whole entry): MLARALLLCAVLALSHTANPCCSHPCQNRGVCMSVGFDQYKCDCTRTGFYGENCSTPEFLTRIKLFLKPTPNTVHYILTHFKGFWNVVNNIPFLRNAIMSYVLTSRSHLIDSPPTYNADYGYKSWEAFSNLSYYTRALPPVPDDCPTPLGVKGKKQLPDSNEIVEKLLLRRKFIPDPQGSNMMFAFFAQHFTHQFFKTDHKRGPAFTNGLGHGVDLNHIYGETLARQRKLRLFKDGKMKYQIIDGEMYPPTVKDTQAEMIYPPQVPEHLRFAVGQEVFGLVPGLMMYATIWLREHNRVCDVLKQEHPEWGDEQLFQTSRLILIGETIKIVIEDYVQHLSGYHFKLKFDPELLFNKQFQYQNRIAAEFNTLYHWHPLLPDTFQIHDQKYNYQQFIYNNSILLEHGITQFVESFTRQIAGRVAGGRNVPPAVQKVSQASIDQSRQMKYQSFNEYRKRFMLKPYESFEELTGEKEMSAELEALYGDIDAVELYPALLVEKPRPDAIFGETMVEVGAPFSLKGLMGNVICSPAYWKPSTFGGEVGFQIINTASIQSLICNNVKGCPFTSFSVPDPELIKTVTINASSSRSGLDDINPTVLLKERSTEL

[12] = tested on: Human immunodeficiency virus 1; experiment: Antiviral activity against HIV1 infected in human PBMC; type: functional, organism-based
[13] = tested on: HCT-116; experiment: Cytotoxicity against human HCT116 cells assessed as zone differential value; type: functional
Procedure, shortened: (§1)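 In vitro disk diffusion assay measuring differential cell killing across nine cell types: leukemias (murine L1210, human CCRF-CEM), solid tumors (murine colon 38, human HCT-116, H125, MCF-7, LNCaP), and murine and human normal hematopoietic progenitor cells (CFU-GM). The read-out is the zone differential between solid tumor, leukemia and normal cell colonies.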

[14] = Cytotoxicity against human H125 cells assessed as zone differential value; type: functional; procedure, shortened: as §1
[15] = Cytotoxicity against mouse Colon38 cells assessed as zone differential value; type: functional; procedure, shortened: as §1
[16] = tested on: L1210; experiment: Cytotoxicity against mouse L1210 cells assessed as zone differential value; type: functional; procedure, shortened: as §1

SMILES | Activity [1] | Activity [2] | Activity [3] | Activity [4] | Activity [5] | Activity [6] | IC50 [7] | Activity [8] | IC50 [9] | IC50 [10] | IC90 [10] | Activity [11] | EC50 [12] | Activity [13] | Activity [14] | Activity [15] | Activity [16]
C=CC(C)(C)O[C@H](C)[C@@H]1NC(=O)[C@@H]2CCCN2C(=O)[C@H](Cc2ccccc2)NC(=O)[C@H](C(C)C)NC(=O)[C@@H]2CSC(=N2)[C@H](C(C)C)NC1=O [MOLLAMIDE B] (cyclo(FPT(Allyl(1,1-Me2))[X1]V)) | inactive | inactive | inactive | inactive | inactive | inactive | 2 mg/L (≈ 2.87 µM) | inactive | 2.1 mg/L (≈ 3.01 µM) | 18 mg/L (≈ 25.8 µM) | 35 mg/L (≈ 50.2 µM) | inactive | 48.7 µM | – | – | – | –
C=CC(C)(C)OC[C@@H]1NC(=O)CNC(=O)[C@@H]2CCCN2C(=O)[C@H]([C@H](C)CC)NC(=O)c2csc(n2)[C@H](CC(C)C)NC1=O [MOLLAMIDE C] | – | – | – | inactive | – | – | – | – | – | – | – | inactive | – | 100 | 100 | 250 | 100

— ChEMBL document CHEMBL1157508, “Mollamides B and C, Cyclic hexapeptides from the indonesian tunicate Didemnum molle” (J Nat Prod, 2008)
